Experimental data from ChEMBL document CHEMBL1137569, “Pharmacomodulations around the 4-oxo-1,4-dihydroquinoline-3-carboxamides, a class of potent CB2-selective cannabinoid receptor ligands: consequences in receptor affinity and functionality” (J Med Chem, 2007).

Columns and labels:
[1] = target: T1, Cannabinoid receptor 2 (Homo sapiens, UniProt P34972); assay: Displacement of [3H]CP-55940 from human CB2 receptor expressed in CHO cells; type: cell-based; design: concentration or dose not given beside the values
Procedure, shortened: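 Competitive radioligand binding on membranes from CHO cells expressing hCB2, with [3H]-CP-55,940 as tracer. Compounds were first screened at 10 µM. Ki at CB2 was then determined for those displacing more than 60% of specific binding.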

[2] = target: T1, Cannabinoid receptor 2; assay: Displacement of [3H]SR-141716A from human CB2 receptor expressed in CHO cells at 10 uM; type: cell-based
[3] = target: T1, Cannabinoid receptor 2; assay: Inhibition of human CB2 receptor expressed in CHO cells; type: cell-based
[4] = target: Cannabinoid receptor 1 (Homo sapiens) (UniProt P21554); assay: Displacement of [3H]SR-141716A from human CB1 receptor expressed in CHO cells at 10 uM; type: cell-based
Procedure, shortened: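 Single-concentration (10 µM) competition screen on membranes from CHO cells expressing hCB1, with [3H]SR-141716A as radioligand. Read-out is percent displacement of the radioligand from its binding site.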

[5] = target: T1, Cannabinoid receptor 2; assay: Activity at human CB2 receptor expressed in CHO cells assessed as stimulated [35S]GTP-gamma-S binding relative to control; type: functional, cell-based; design: concentration or dose not given beside the values

T1 sequence (P34972 whole entry): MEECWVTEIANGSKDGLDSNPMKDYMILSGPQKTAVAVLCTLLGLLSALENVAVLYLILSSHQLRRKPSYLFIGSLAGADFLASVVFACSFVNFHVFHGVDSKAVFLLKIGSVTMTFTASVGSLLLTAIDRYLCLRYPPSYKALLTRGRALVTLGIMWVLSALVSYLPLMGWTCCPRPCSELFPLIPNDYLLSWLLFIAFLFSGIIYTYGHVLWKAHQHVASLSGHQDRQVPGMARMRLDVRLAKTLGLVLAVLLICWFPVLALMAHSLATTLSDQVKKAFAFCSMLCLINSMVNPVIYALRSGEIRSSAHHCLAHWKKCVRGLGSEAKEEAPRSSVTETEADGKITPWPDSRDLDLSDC
Cannabinoid receptor 1 (Homo sapiens), sequence (P21554 whole entry): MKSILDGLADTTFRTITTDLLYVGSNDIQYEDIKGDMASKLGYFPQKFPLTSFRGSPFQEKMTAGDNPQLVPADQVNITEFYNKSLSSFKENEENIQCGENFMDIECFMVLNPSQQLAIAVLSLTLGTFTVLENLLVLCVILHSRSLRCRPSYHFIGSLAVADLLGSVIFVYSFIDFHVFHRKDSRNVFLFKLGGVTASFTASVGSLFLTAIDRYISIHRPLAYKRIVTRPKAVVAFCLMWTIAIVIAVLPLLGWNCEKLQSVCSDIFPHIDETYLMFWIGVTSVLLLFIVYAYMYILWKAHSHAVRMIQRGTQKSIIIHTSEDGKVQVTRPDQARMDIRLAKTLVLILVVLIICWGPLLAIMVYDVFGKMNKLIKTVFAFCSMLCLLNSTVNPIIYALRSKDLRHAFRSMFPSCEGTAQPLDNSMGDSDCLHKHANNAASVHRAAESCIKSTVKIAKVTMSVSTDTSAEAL

O=C(c1cn(Cc2ccc(F)cc2)c2ccccc2c1=O)c1cccc2ccccc12
Activity [1]: 112%
Activity [2]: 70%
Ki [3]: 225 nM

CCCCCn1cc(C(=O)c2cccc3ccccc23)c(=O)c2ccccc21
Activity [4]: 56%
Activity [1]: 97%
Ki [3]: 154 nM

CCCCCn1cc(C(=O)NC23CC4CC(C)(CC(C)(C4)C2)C3)c(=O)c2ccc(Cl)cc21
Activity [5]: 51.6%
Activity [1]: 106%
Ki [3]: 5.3 nM

CCCCCn1cc(C(=O)NCC23CC4CC(CC(C4)C2)C3)c(=O)c2ccccc21
Activity [5]: 155%
Activity [1]: 87.2%
Ki [3]: 50.6 nM

CC12CC3CC(C)(C1)CC(NC(=O)c1cn(CCN4CCOCC4)c4ccccc4c1=O)(C3)C2
Activity [5]: 141%
Activity [1]: 95.6%
Ki [3]: 221 nM

CC12CC3CC(C)(C1)CC(NC(=O)c1cn(Cc4ccc(F)cc4)c4ccccc4c1=O)(C3)C2
Activity [5]: 157%
Activity [1]: 93.2%
Ki [3]: 83.4 nM

CCCCCn1c(C)c(C(=O)NC23CC4CC(C)(CC(C)(C4)C2)C3)c(=O)c2ccccc21
Activity [5]: 128%
Activity [1]: 96.7%
Ki [3]: 200 nM

CCCCCn1cc(NC(=O)c2cccc3ccccc23)c(=O)c2ccccc21
Activity [5]: 139%
Activity [1]: 97.4%
Ki [3]: 265 nM

CCCCCn1cc(C(=O)NC23CC4CC(C)(CC(C)(C4)C2)C3)c(=O)c2ncccc21
Activity [5]: 170%
Activity [1]: 93.4%
Ki [3]: 259 nM
